Assay results taken from ChEMBL document CHEMBL4513216, “Probing the Open Global Health Chemical Diversity Library for Multistage-Active Starting Points for Next-Generation Antimalarials” (ACS Infect Dis, 2020).

Test: Toxicity liver stage against HepG2, at 10uM
Format: cell-based
Parameters: test concentration 10 uM, cell line HepG2-A16-CD81EGFP
Conditions: human, HepG2-A16-CD81EGFP cells; read-out: INHIBITION
How it was run: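 Uninfected HepG2-A16-CD81EGFP cells, 3 × 10^3 per well, 1536-well, plated on prespotted compound at 10 μM final, parasite-free screening media added to match infected plates; puromycin 10 μM positive, DMSO 0.5% negative; run in parallel with 48 h PbLuc assay at 37 °C, 5% CO2; viability by CellTiter-Glo luminescence, normalized to controls.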

| SMILES | cytotoxicity at 10 µM |
| --- | --- |
| O=C(Nc1ccccc1)[C@H]1C[C@H]2CN(C(=O)Nc3ccccc3)C[C@@H]1O2 | 2.4% |
| COc1ccc(CCN2CCCC(CN(C)Cc3ccc(C)o3)C2)cc1 (configuration not stated) | -14.5% |
| CN(C)C(=O)CO[C@@H]1CN(Cc2ccccc2F)[C@@H]2CCCO[C@@H]21 | -3.81% |
| Cc1nc(CN2CCCN(C(=O)CCc3ccco3)CC2)cs1 | 0.386% |
| O=c1n(Cc2cccc(F)c2)nc2ncccn12 | -7.9% |
| CCc1ccc(CN(C(=O)CCn2cc(S(N)(=O)=O)cn2)C2CC2)cc1 | 6.37% |
| Cc1oc(C)c(C(=O)NCc2ccccn2)c1C | -0.729% |
| Cc1nc(C)c(C(=O)NCCn2nc3ccccn3c2=O)s1 | -2.51% |
| CC(Cn1cncn1)NC(=O)N1CC2(CCCC2)c2ccccc21 (configuration not stated) | 5.65% |
| O=C(NC1CCCC1)c1ccnc(C2CCNCC2)c1 | -11.3% |
| Cc1ccc2nc(CNCCCN3CCCC3)cc(O)c2c1 | -49.6% |
| CCCN1CC2(CCN(c3cc(C4CC4)ncn3)CC2)CC1C(=O)O (configuration not stated) | -9.88% |
| CN(Cc1cn(-c2ccccc2)nn1)C1CCCN(c2cccnn2)C1 (configuration not stated) | -20.5% |
| Cn1c(CN2CCCCC2)nnc1C1CCCN(C(=O)CCC(N)=O)C1 (configuration not stated) | 3.94% |
| COc1ccc2nnc(CCC(=O)Nc3nc(C)c(C)s3)n2n1 | -3.18% |
| CN(C)S(=O)(=O)CCNc1ncc2c(n1)CCN2c1ccccc1 | -5.6% |
| c1cncc(NCCNC2CCCNC2)c1 (configuration not stated) | -4.5% |
| O=C(NCCn1ccc(-c2ccccn2)n1)C1CCC1 | 4.23% |
| COc1ccc(CNCCc2cc(F)cc3c2OCOC3)c(OC)c1 | -3.41% |
| CS(=O)(=O)N1CCCC(Cc2ccnc3ccncc23)CC1 (configuration not stated) | -12.8% |
| CCCc1n[nH]c(C2CN(Cc3ncc[nH]3)CCO2)n1 (configuration not stated) | 4.69% |

| SMILES | cytotoxicity at 10 µM |
| --- | --- |
| CCOCC(=O)N1CCC2(CC1)CC(c1ccccc1)CO2 (configuration not stated) | -113% |
| Cc1ccn(-c2ccnc(N3CCC(N4CCCCC4)CC3)n2)n1 | 4.54% |
| O=C(NC1CCCC1)[C@H]1C[C@H]2OCC[C@H]2N(Cc2ccoc2)C1 | -77.3% |
| O=C1CCCN1CCCN1CCCCC1Cn1cncn1 (configuration not stated) | -0.358% |
| COc1cc(CN2CCN(CC3CC3)[C@@H]3CS(=O)(=O)C[C@@H]32)cc(OC)c1 | 1.41% |
| Cc1nc2ccccc2c(=O)n1Cc1nnnn1C1CC1 | -13.8% |
| O=C(O)c1c(-c2cccnc2)ncc2c1CCN(Cc1cccnc1)C2 | -3.14% |
| CCCn1ccnc1CN1CCc2[nH]cnc2C1Cc1ccccc1 (configuration not stated) | -15.8% |
| O=C(N1CCOCC1)[C@@]12CCO[C@@H]1CCN(C1CCCCC1)C2 | 2.14% |
| Cn1cnnc1C1CCCN(C(=O)c2cc(Cl)c3c(c2)OCO3)C1 (configuration not stated) | -1.08% |
| N#Cc1ccccc1N1CCCN(C(=O)NCc2cc[nH]n2)CC1 | 0.428% |
| COc1ccc(-c2nnsc2C(=O)N2CCN(C(C)=O)CC2)cc1 | -0.145% |
| O=C(NCCc1nnc2n1CCC2)N(Cc1ccco1)C1CCCC1 | 5.04% |
| COCC1CN(Cc2csc(C)n2)Cc2nccn2C1 (configuration not stated) | 3.16% |
| CCS(=O)(=O)N1CCN(CCOC)c2ncccc2C1 | 4.37% |
| CNC(=O)N1C[C@@H]2C[C@H](C(=O)NCc3cccnc3)[C@H](C1)O2 | 6.43% |
| CN1CCC(c2cnc(NCc3nccn3C)cn2)CC1 | -5.91% |
| CCC(=O)N1CCN(c2cc(N(C)C)cnn2)CC1 | 2% |
| CN(C)c1nc2c(c(N(C)C)n1)CCN(C(=O)CN1CCC(O)CC1)C2 | 5.31% |
| CS(=O)(=O)N1CCCC1Cn1cccn1 (configuration not stated) | -10.2% |
| O=C(Nc1cccc2c1CCCC2)c1cccc(CN2CC[C@H](O)C2)c1 | -9.32% |

| SMILES | cytotoxicity at 10 µM |
| --- | --- |
| CCC1c2ccsc2CCN1C(=O)NCc1cccnc1N(C)C (configuration not stated) | -17.4% |
| COC(=O)c1oc(CNC(C)(C)c2ccc3c(c2)OCCO3)cc1C | 5.36% |
| COC(=O)CN1N=C(C(=O)N2CCCC2)S(=O)(=O)c2ccccc21 | -8.25% |
| Cc1cccc(C)c1NC(=O)CNC(C)Cc1ccsc1 (configuration not stated) | -6.12% |
| CC(c1ccncn1)N(C)Cc1cc2cc3c(cc2[nH]c1=O)OCO3 (configuration not stated) | 9.83% |
| Cc1cccc(-c2ccc(C(=O)N3CCN(C(C)C)CC3)c(=O)[nH]2)c1 | -3.27% |
| Cc1cc(C(=O)N2CCC(c3nnc(Cn4ccnc4)n3C)CC2)cs1 | -114% |
| Cc1csc(CN(C)c2cc(C)nc3c(C)c(C)nn23)n1 | -2.96% |
| Cc1ccccc1N1CCCN(C(=O)c2cn(C)c3ccccc23)CC1 | -11.2% |
| Cc1ccc2nc(CN3CCN(C4CCCCC4)C(=O)C3)cc(O)c2c1 | 12.9% |
| O=C(C1CCOCC1)N1C[C@H]2CC(OCc3ccccc3)C[C@H]2C1 (some centres not stated) | -5.59% |
| Cc1ccc(N2CCC3(CC2)CCN(C2CCOC2)CC3)nn1 (configuration not stated) | 7.67% |
| COc1ccc(N(C(=O)Cc2ccc(C)nc2)C(C)C)cc1F | 0.854% |
| Cn1cccc1C(=O)N1CCn2cc(CNC(=O)CC3CC3)nc2C1 | 3.11% |
| CC[C@H]1CN(C(=O)c2cnc(CN3CCCC3)s2)CC[C@@]1(C)O | -16% |
| Cc1nc(CN2CCCC(N(C)Cc3nnsc3Cl)C2)no1 (configuration not stated) | -4.36% |
| CC(C)(C)CC(=O)NS(=O)(=O)c1ccc(F)cc1C(F)(F)F | -4.3% |
| COc1cccc(C2CCN2C(=O)c2cnccn2)c1 (configuration not stated) | 12.2% |
| CCn1c(C)nnc1CN(C)C1CCN(CCCOC)C1 (configuration not stated) | 4.19% |
| CN(CC(N)=O)Cc1ccc(F)cc1Cl | -3.53% |
| Cc1nc(CN2C[C@@H]3CN(C(=O)c4cccn4C)C[C@@H]3C2)cs1 | 0.346% |

| SMILES | cytotoxicity at 10 µM |
| --- | --- |
| Cc1cnc(N2CCc3c(c(COc4cncnc4)nn3C)C2)nc1 | -98.8% |
| O=C(CCn1ccnn1)N1CCCC(n2cncn2)C1 (configuration not stated) | -1.26% |
| O=C(CSCC1CC1)N1CCCN(c2ccc(F)cc2)CC1 | -4.43% |
| O=C(O)C1CCCN(C(=O)CCn2ccc3c(Br)cccc32)C1 (configuration not stated) | 10.9% |
| COc1ccc(CN2CCOC(CCc3ccnc(N)c3)C2)cc1 (configuration not stated) | 13.3% |
| O=c1cc(N2CCCC2)cnn1Cc1noc(C2CCCO2)n1 (configuration not stated) | -59.8% |
| CNc1ncc(CN(C)c2nccc(CCC(F)(F)F)n2)cn1 | -16.3% |
| COCCN1CCC2(CC1)CC(c1cccnc1)C(=O)N2C (configuration not stated) | 7.26% |
| N[C@H]1CCCN(S(=O)(=O)c2ccc(C(=O)NCC(F)F)cc2)C1 | -0.566% |
| CS(=O)(=O)NCc1cncc2c1CCN(C(=O)c1ccccn1)C2 | 0.734% |
| Cc1nc(C2CCCN(C(=O)c3cccc(S(C)(=O)=O)c3)C2)no1 (configuration not stated) | -2.33% |
| CC(C)c1cnc(CNc2c(F)cccc2-n2cccn2)o1 | -6.07% |
| CN(C)C[C@@H]1CN(Cc2ccccc2C#N)C[C@@H]1CO | -1.56% |
| CS(=O)(=O)N1CCCC12CCN(Cc1nccs1)CC2 | 8.1% |
| Cc1cc(-c2cc(-c3cc(CC(=O)O)cs3)nc(N)c2C#N)oc1C | -6.25% |
| O=C1CC2(CCSC2)C(=O)N1Cc1ncc(-c2ccccc2)o1 (configuration not stated) | 14.4% |
| Cc1c(C(C)NC(=O)C2CCCC2)cnn1C (configuration not stated) | -10.9% |
| C[C@@H]1CN(Cc2nc(C(N)=O)no2)CC[C@@]1(O)C1CCOCC1 | -38.5% |
| CC(=O)N[C@@H]1CN(C2CCN(c3ccccc3F)CC2)C[C@H]1C(C)C | -14.5% |
